# Screens deposited in PubChem by Johns Hopkins Ion Channel Center.
# Most compounds without a hit are left out; they make up all but 3% or so of the library.
# TRPC6 act = mouse TRPC6 channel activation | Q61143 | AID 2550 | B-score at 10 µM | HEK293-TRPC6 membrane potential dye fluorescence; stronger effect = higher value | hit rate 0.13% among 310,000;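 active = B-score of the integrated fluorescence ratio above library mean plus 3 SD, and starting fluorescence ratio within library mean plus 5 SD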;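 note: higher score means more depolarization so channel activation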
# TRPC4 PAM = allosteric potentiators of mouse TRPC4 channel | Q9QUQ5 | HEK293 TRPC4beta/mu-opioid, DAMGO EC20, Fluo-4 Ca2+ flux; stronger effect = higher value | B-score at 10 µM | hit rate 0.42% among 310,000 | AID 2227;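 active = B-score of calcium response area above 5 SD of library B-scores, with initial fluorescence ratio within 5 SD of library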;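 note: B-score of integrated fluorescence ratio over time as area under calcium response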
# TRPC6 inhibitor = blocks the mouse TRPC6 cation channel; AID 2553; Q61143; hit rate 1.1% among 310,000; B-score at 10 µM; HEK293-TRPC6, membrane potential dye, ACh-evoked depolarization; stronger effect = lower value;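 active = B-score under library mean minus 3 SD, initial fluorescence not abnormally high, positive integrated signal ratio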;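 note: B-score derived from integrated fluorescence ratio over the kinetic read; more negative B-score means stronger inhibition of depolarization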
# TRPC4 agonist = opens the mouse TRPC4 cation channel. hit rate 0.49% among 310,000. B-score at 10 µM. HEK293 TRPC4beta/mu-opioid, Fluo4 calcium fluorescence; stronger effect = higher value. Q9QUQ5. AID 2237;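 active = B-score above 5 SD of library B-scores, and initial fluorescence ratio not above library mean plus 5 SD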;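 note: positive B-score marks a calcium rise read as TRPC4 activation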
#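 System: HEK293 cells stably co-expressing mouse TRPC4beta and mu-opioid receptor; Schedule: Fluo4 dye loading 45 min at room temperature, 110 s recording; Detection: Fluo4 fluorescence, kinetic; Evaluation: B-scored integrated calcium fluorescence ratio; Controls: buffer (low) and maximal DAMGO (high).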
# TRPC4 inh = blocks the mouse TRPC4 cation channel. Q9QUQ5. hit rate 0.39% among 300,000. HEK293 TRPC4beta/mu-opioid, DAMGO-evoked Fluo4 calcium flux; stronger effect = lower value. B-score at 10 µM;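 active = B-score over 3 SD under the library average, no early fluorescence shift, positive overall ratio signal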
#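 Material: HEK293 cells with stable TRPC4beta plus mu-opioid receptor expression / Probe or stimulus: DAMGO in two steps, submaximal then maximal / Compound: single concentration per test compound / Technique: kinetic Fluo4 fluorescence imaging of calcium influx / Read-out: per-well B score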
# Kir21 inh = inhibitors of mouse Kir2.1 inward-rectifier potassium channel | hit rate 0.85% among 310,000 | AID 1672 | B-score at 10 µM | HEK293-Kir2.1, FluxOR thallium flux fluorescence; stronger effect = lower value;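 active = fluorescence ratio B-score at or below minus 3 SD of library scores, with starting-brightness B-score within 2 SD, cut at about -4.2 in these data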;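 note: channel flux triggered by added potassium and thallium sulfate stimulus; B-score of peak minus minimum fluorescence over baseline after thallium stimulus; more negative B-score means stronger Kir2.1 block with less thallium influx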
# hERG inh = blocks human hERG, in counter-screen for Kir2.1 inhibitors; shares compounds with Kir21 inh; hERG-expressing cells, thallium flux; inhibition, % at 10 µM; hit rate 20% among 320;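 note: host cells are CHO cells stably expressing hERG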
# KCNK9 inh = tests whether Kir2.1 inhibitors also affect human KCNK9. shares compounds with Kir21 inh. KCNK9-expressing cells, ion flux inhibition. inhibition, % at 10 µM. hit rate 5% among 320. AID 2329
# Kir2-1 patch inh = inhibitors of mouse Kir2.1 potassium channel | shares compounds with Kir21 inh | Kir2.1 cells, automated patch-clamp current inhibition | inhibition, % at 25 µM | hit rate 71% among 320 | AID 463252
# Active calls of the source: *; i = inactive; . = no result given. Unless noted, the rule behind the calls is not given here.
SMILES,TRPC6 act,TRPC4 PAM,TRPC6 inhibitor,TRPC4 agonist,TRPC4 inh,Kir21 inh,hERG inh,KCNK9 inh,Kir2-1 patch inh
CCC(C)NCCOCCOc1ccccc1-c1ccccc1 (stereo not drawn),i,i,i,i,-7*,-6.2*,i,i,35%*
COc1ccc(CN2CCC(C(=O)c3ccc(F)cc3)CC2)cc1,i,i,i,i,i,-8*,58%*,i,63%*
O=C(C1COc2ccccc2O1)N1CCOCC1 (stereo not drawn),i,i,i,i,i,1.4,.,.,.
Nc1ccc(-c2ccc(N)cc2C(F)(F)F)c(C(F)(F)F)c1,i,i,i,i,i,-6.4*,i,48%*,i
CCOCc1cn(CC(=O)c2ccc([N+](=O)[O-])cc2)c(C)nc1=N,i,i,i,i,i,3.1,i,i,i
CCN(c1ccccc1)S(=O)(=O)c1ccc(F)cc1,i,i,i,i,i,-6.2*,i,i,37%*
CC(C)C(=O)Nc1c2c(nc3ccccc13)N(C)CC2,i,i,i,i,i,-0.14,.,.,.
CN(C)CC/C=C1\c2ccccc2Sc2ccc(Cl)cc21,i,i,i,i,i,-8.1*,58%*,i,28%*
CC(=O)N1CCN(Cc2nc(C(c3ccccc3)c3ccccc3)no2)CC1,i,i,i,i,i,1.4,.,.,.
CCOC(=O)C1CCN(Cc2c(O)ccc3ccccc23)CC1,i,i,i,i,i,-7.6*,i,i,4.0%*
CCc1nc(C)cn1S(=O)(=O)c1cc(Br)ccc1OC,i,i,i,i,i,-8.9*,i,i,64%*
N#Cc1cc[n+](CC(=O)c2ccc(NC(=O)c3ccccc3)cc2)cc1,i,i,i,i,i,-0.24,.,.,.
CC(Sc1nnc(-c2ccccc2F)n1C1CC1)C(=O)NC(N)=O (stereo not drawn),i,i,i,i,i,-0.05,.,.,.
Cc1cc(C)nc(NC(=O)/C=C/c2ccccc2Cl)n1,i,i,i,i,i,1.4,.,.,.
COc1ccc(CCC(=O)NC2CCCN(Cc3ccc(Cl)cc3)C2)cc1OC (stereo not drawn),i,i,i,i,i,-1.5,.,.,.
COc1ccc(CN(C)CC(O)COC(c2ccccc2)c2ccccc2)c(OC)c1OC (stereo not drawn),i,i,i,i,i,-6*,69%*,i,i
CNCCOc1ccccc1-c1ccccc1,i,i,i,i,i,-0.59,.,.,.
C=CCc1ccccc1OCCNCc1ccccc1,i,i,i,i,i,-8.9*,i,i,75%*
COC(=O)C1=C(COc2ccccc2)NC(=O)NC1c1ccc(Br)cc1 (stereo not drawn),i,i,i,i,i,0.23,.,.,.
CC(CCCN(C)C)C(Cc1ccccc1)c1ccccc1 (stereo not drawn),i,i,i,i,i,-6.4*,i,i,4.0%*
CN(C)CCCNc1nc(-c2ccccc2)c2c(c1C#N)CC(C)(C)OC2,i,i,i,i,i,-2,.,.,.
CC(C)(C)C1C=C(Sc2ccccc2)C(=O)O1 (stereo not drawn),i,i,i,i,i,1.9,.,.,.
CCCCN1C(=O)C(=Nc2cccc3cnccc23)c2ccccc21,i,20*,i,i,i,-7.5*,i,i,i
CCS(=O)(=O)N1CCC(NC(=O)C(Cc2cc(OC)ccc2OC)NC(C)=O)CC1 (stereo not drawn),i,i,i,i,i,1.9,i,i,i
S=C(Nc1cccc(Cl)c1)N(CCCN1CCCC1)Cc1cccn1Cc1ccc(Cl)cc1,i,i,i,i,i,-1.1,.,.,.
SMILES,TRPC6 act,TRPC4 PAM,TRPC6 inhibitor,TRPC4 agonist,TRPC4 inh,Kir21 inh,hERG inh,KCNK9 inh,Kir2-1 patch inh
CCOC(=O)C(=CNc1ccc(NC2=NCC(C)(C)S2)cc1)C(=O)OCC,i,i,i,i,i,-7*,i,i,22%*
OCCOCCN1CCN(C2=Nc3ccccc3Sc3ccccc32)CC1,i,i,i,i,i,-0.6,.,.,.
CCOC(=O)C(NS(=O)(=O)c1ccc(Br)cc1)C(C)C (stereo not drawn),i,i,i,i,i,-8.5*,i,i,49%*
Cc1cccc(N2CCN(C(=O)c3c(Cl)cnn3C)CC2)c1C,i,i,i,i,i,-1.1,.,.,.
CCCCOc1c(Br)cc(/C=N/O)cc1OCC,i,i,i,i,i,-7.3*,i,i,11%*
CCC1COCCS(=O)(=O)N1Cc1cccc(C(F)(F)F)c1 (stereo not drawn),i,i,i,i,i,-1.6,.,.,.
O=C(CCNC(=O)C1CCN(S(=O)(=O)c2ccccc2)CC1)NCc1ccccc1Cl,i,i,i,i,i,1.7,.,.,.
CCOC(=O)c1nnn(-c2nonc2N)c1CSc1ccc(C)cc1,i,i,i,i,i,-8.5*,i,i,8.6%*
COc1ccc(Br)cc1S(=O)(=O)N1CC(C)OC(C)C1 (stereo not drawn),i,i,i,i,i,-6.2*,i,i,26%*
Cc1cc(C)c(C(=O)N2CCCC(N3CCN(c4ccc(F)cc4)CC3)C2)o1 (stereo not drawn),i,i,i,i,i,0.66,.,.,.
COc1ccc(N2CCN(CCCNC(=O)C(=O)c3c[nH]c4ccccc34)CC2)cc1,i,i,i,i,i,0.08,.,.,.
Cc1cccc(C(=O)NCC(=O)N2CCOCC2)c1,i,i,i,i,i,-1.6,.,.,.
CCc1ccc(Nc2n[n+](-c3ccccc3)c(/C=C/c3ccccc3)s2)cc1,i,15*,i,i,i,-7.7*,68%*,i,i
COCCN(C(=O)CSc1nc2ccc(OC)cc2[nH]1)c1c(N)n(Cc2ccccc2)c(=O)[nH]c1=O,i,i,i,i,i,-0.04,.,.,.
